Results taken from ChEMBL document CHEMBL1828568, “Novel imaging agents for β-amyloid plaque based on the N-benzoylindole core” (Bioorg Med Chem Lett, 2011).

Experiments:
[1] = Displacement of [125I]TZDM from amyloid beta (1 to 40) aggregates after 2 hrs by gamma counting
Summary of the method: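 Competition binding against [125I]TZDM as radiolabeled standard, using Aβ1–40 aggregates; run in triplicate, results as mean ± SD.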

[2] = Binding affinity to amyloid beta fibrils
Summary of the method: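 Competitive binding to Aβ1–40 aggregates, with [125I]TZDM as the radiolabeled reference ligand displaced by unlabeled test compound. Run in triplicate and reported as mean ± SD.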

| SMILES | Ki [1] [nM] | Ki [2] [nM] |
| --- | --- | --- |
| COc1ccc(/C=C/C(=O)n2ccc3cc(Cl)ccc32)cc1 | 18.1 |  |
| COc1ccc(/C=C/C(=O)n2ccc3cc(F)ccc32)cc1 | 32.4 |  |
| O=C(/C=C/c1ccccc1)n1ccc2cc(F)ccc21 | 32.7 |  |
| COc1ccc(/C=C/C(=O)n2ccc3cc(I)ccc32)cc1 | 10.2 |  |
| CC(C)Cc1ccc([C@@H](C)C(=O)O)cc1 [(R)-IBUPROPHEN] |  | 11.3 |
